For orientation: pIC50 means the negative decadic logarithm of the IC50, by convention in mol/L. The term inhibition denotes the drop in the measured response relative to a control, in per cent.

The target of experiment [1] is T1, Epidermal growth factor receptor (Homo sapiens, UniProt P00533, C797S/L858R/T790M). Put plainly: Inhibition of N-terminal His6-tagged human EGFR L858R/T790M/C797S mutant expressed in Sf9 cells assessed as decrease in substrate phosphorylation using Srctide as substrate preincubated for 20 mins followed by substrate addition in presence of 5uM of ATP and measured after 45 mins by microplate reader analysis.

The test system of experiment [2] is Epidermal growth factor receptor (Homo sapiens), P00533 [L858R]. Put plainly: Inhibition of human EGFR L858R mutant assessed as decrease in substrate phosphorylation using Srctide as substrate preincubated for 15 mins followed by substrate addition in presence of 1mM of ATP and measured after 45 mins by microplate reader analysis. Particulars: time 60.0 min. An outline of the steps: (§1)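 Panel format: compound at 1 µM final was preincubated 15 min with kinase in 20 mM HEPES pH 7.4, 5 mM MgCl2, 1 mM MnCl2, 0.003% Brij-35, 0.004% Tween-20, 2 mM DTT. ATP (1 mM) and Srctide (1.5 µM) were then added for 45 min. EDTA stop; mobility-shift read, ex 488/em 530 nm.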

Experiment [3] addresses T1, Epidermal growth factor receptor. Put plainly: Inhibition of N-terminal His6-tagged human EGFR L858R/T790M/C797S mutant expressed in Sf9 cells assessed as decrease in substrate phosphorylation using Srctide as substrate preincubated for 60 mins followed by substrate addition in presence of 5uM of ATP and measured after 45 mins by microplate reader analysis.
Experiment [4] relates to Epidermal growth factor receptor (Homo sapiens), P00533 [L858R]. The experiment can be described thus: Binding affinity to N-terminal His6-tagged human EGFR L858R mutant expressed in Sf9 cells at pH 7.4 assessed as covalent adduct at +277 Da formation at 0.3 to 1 uM incubated for 1 hrs by LC-MS analysis. As to conditions: dose 0.3-1 µM. Summed up:
(§2)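 EGFR (694-1022) L858R or L858R/C775S as N-terminal His-GST fusions from Sf9 cells, purified by Ni affinity then SEC. Each protein at 0.5 mg/ml was incubated with compound (0.3, 1 or 3 µM) in 20 mM Tris-HCl pH 7.5, 150 mM NaCl, 1 mM TCEP, 5% glycerol, 1 h at room temperature. SDS was added to 1% final, samples boiled 95°C 10 min, then UHPLC-MS.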

For experiment [5], the system named is Epidermal growth factor receptor (Homo sapiens), P00533 [L858R,T790M,C797S]. Put plainly: Inhibition of human EGFR T790M/C797S/L858R mutant assessed as decrease in substrate phosphorylation using Srctide as substrate preincubated for 15 mins followed by substrate addition in presence of 1mM of ATP and measured after 45 mins by microplate reader analysis. As to conditions: time 60.0 min. An outline of the steps:
(§3)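 Compound at 1 µM final, 15 min preincubation with mutant EGFR in mutant-EGFR buffer (5 mM MgCl2, 1 mM MnCl2) at 200 ng/mL for T790M/C797S/L858R, 180 ng/mL for d746-750/T790M, and 350 ng/mL for d746-750/T790M/C797S. Then 1 mM ATP plus 1.5 µM Srctide for 45 min. Mobility-shift read.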

The test system of experiment [6] is Epidermal growth factor receptor (Homo sapiens), P00533 [UNDEFINED MUTATION]. Put plainly: Inhibition of human EGFR d746-750 mutant assessed as decrease in substrate phosphorylation using Srctide as substrate preincubated for 15 mins followed by substrate addition in presence of 1mM of ATP and measured after 45 mins by microplate reader analysis. As to conditions: time 60.0 min. Summed up:
as §1

Experiment [7] has as its target T1, Epidermal growth factor receptor. Put plainly: Inhibition of N-terminal His6-tagged human EGFR L858R/T790M/C797S mutant expressed in Sf9 cells assessed as decrease in substrate phosphorylation incubated for 45 mins using Srctide as substrate in presence of 1mM of ATP by microplate reader analysis. An outline of the steps:
(§4)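 Compound in DMSO was preincubated 0, 20 or 60 min with 250 pg/µL EGFR_TM (residues 694-1022) in 20 mM HEPES pH 7.4, 5 mM MgCl2, 1 mM MnCl2, 0.003% Brij-35, 0.004% Tween-20, 2 mM DTT. […] EDTA stop; phosphorylation read by mobility-shift chip, ex 488/em 530 nm.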

For experiment [8] the target is unchanged. The experiment can be described thus: Inhibition of N-terminal His6-tagged human EGFR L858R/T790M/C797S mutant expressed in Sf9 cells assessed as decrease in substrate phosphorylation using Srctide as substrate preincubated for 60 mins followed by substrate addition in presence of 1mM of ATP and measured after 45 mins by microplate reader analysis. An outline of the steps:
as §4

The subject of experiment [9] is Epidermal growth factor receptor (Homo sapiens), P00533 [L858R,C775S]. The experiment can be described thus: Binding affinity to N-terminal His6-tagged human EGFR L858R/C775S mutant expressed in Sf9 cells at pH 7.4 assessed as covalent adduct at +277 Da formation at 0.3 to 1 uM incubated for 1 hrs by LC-MS analysis. As to conditions: dose 0.3-1 µM. An outline of the steps: as §2

Experiment [10] has as its target T1, Epidermal growth factor receptor. Put plainly: Inhibition of N-terminal His6-tagged human EGFR L858R/T790M/C797S mutant expressed in Sf9 cells assessed as decrease in substrate phosphorylation incubated for 45 mins using Srctide as substrate in presence of 5uM of ATP by microplate reader analysis.
The test system of experiment [11] is Epidermal growth factor receptor (Homo sapiens), P00533 [UNDEFINED MUTATION]. The experiment can be described thus: Inhibition of human EGFR d746-750/T790M mutant assessed as decrease in substrate phosphorylation using Srctide as substrate preincubated for 15 mins followed by substrate addition in presence of 1mM of ATP and measured after 45 mins by microplate reader analysis. As to conditions: time 60.0 min. Summed up:
as §3

For experiment [12], the system named is Epidermal growth factor receptor (Homo sapiens), P00533 [L858R,T790M]. The experiment can be described thus: Inhibition of human EGFR T790M/L858R mutant assessed as decrease in substrate phosphorylation using Srctide as substrate preincubated for 15 mins followed by substrate addition in presence of 1mM of ATP and measured after 45 mins by microplate reader analysis. As to conditions: time 60.0 min. An outline of the steps: as §1

Experiment [13] deals with MAP kinase-interacting serine/threonine-protein kinase 1 (Homo sapiens) (UniProt Q9BUB5). The experiment can be described thus: Inhibition of human MNK1 assessed as decrease in substrate phosphorylation using 5FAM-KKKVSRSGLYRSPSMPENLNRPR-COOH as substrate preincubated for 15 mins followed by substrate addition in presence of 1mM of ATP and measured after 45 mins by microplate reader analysis. As to conditions: time 60.0 min. Summed up:
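MNK1 at 440 ng/mL was preincubated 15 min with 1 µM compound in 100 mM HEPES pH 7.4, 0.003% Brij-35, 0.004% Tween-20, 1 mM DTT. Then 1 mM ATP, 1.5 µM FL-Peptide 10 and 10 mM MgCl2 were added for 45 min. Mobility-shift read.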

Experiment [14] concerns Epidermal growth factor receptor (Homo sapiens), P00533 [UNDEFINED MUTATION]. Put plainly: Inhibition of human EGFR d746-750/T790M/C797S mutant assessed as decrease in substrate phosphorylation using Srctide as substrate preincubated for 15 mins followed by substrate addition in presence of 1mM of ATP and measured after 45 mins by microplate reader analysis. Particulars: time 60.0 min. Summed up:
as §3

pIC50: −log10 of the molar value. Activity calls are given as the source filed them. The rule behind the calls is not given here.

MAP kinase-interacting serine/threonine-protein kinase 1 (Homo sapiens), sequence (Q9BUB5 whole entry, looked up): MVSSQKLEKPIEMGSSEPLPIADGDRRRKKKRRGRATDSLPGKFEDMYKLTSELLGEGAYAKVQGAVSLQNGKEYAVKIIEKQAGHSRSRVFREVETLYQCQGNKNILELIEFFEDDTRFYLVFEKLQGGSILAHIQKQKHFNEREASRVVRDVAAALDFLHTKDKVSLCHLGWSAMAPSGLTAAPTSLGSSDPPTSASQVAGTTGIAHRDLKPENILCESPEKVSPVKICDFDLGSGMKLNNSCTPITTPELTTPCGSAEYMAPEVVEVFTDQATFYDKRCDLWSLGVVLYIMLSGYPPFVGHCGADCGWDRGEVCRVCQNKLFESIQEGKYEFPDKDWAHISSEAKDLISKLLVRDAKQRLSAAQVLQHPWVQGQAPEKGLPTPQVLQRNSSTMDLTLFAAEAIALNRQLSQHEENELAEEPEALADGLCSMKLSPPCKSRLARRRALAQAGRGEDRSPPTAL

Regarding `C=CC(=O)Nc1cc(-c2cn(C)c3ccccc23)ncn1`, the pIC50 in experiment [1] is 6.62; in experiment [3], 6.78; in experiment [7] it was 5.89; in experiment [8] it was 6.82; in experiment [10] it was 6.22. Further, the inhibition in experiment [2] was > 80%; in [5], > 80%; in experiment [6], > 80%; in experiment [11] it was > 80%; in experiment [12] it was > 80%; in experiment [13], 26.5%. Further, the inhibition in experiment [14] was > 80%. In addition, the outcome in experiment [4] was inactive. For the same compound, the result in [9] was Active.

Source of the values: ChEMBL document CHEMBL5329221, “A covalent fragment-based strategy targeting a novel cysteine to inhibit activity of mutant EGFR kinase” (RSC Med Chem, 2023).
